Values after ≈ are worked out from the molar mass of the structure shown. Some results are limits rather than exact numbers.

One experiment has as its system Pseudomonas aeruginosa. Nature of the experiment: In Vitro minimal inhibitory concentration against Pseudomonas aeruginosa (1101-75). The class given is functional. An outline of the steps: (§1)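 Serial broth dilution in heart infusion broth. Inoculum was a 10^-4 dilution of an overnight culture. Seeded antibiotic-containing tubes were incubated 37 °C for 20 h. […] Values are the average of triplicate determinations.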

In another experiment the test system is Staphylococcus aureus. Briefly: In Vitro minimal inhibitory concentration against Staphylococcus aureus (FDA 209P). The format is functional. An outline of the steps: as §1
The test system of a further experiment is Escherichia coli. Nature of the experiment: In Vitro minimal inhibitory concentration against Escherichia coli (ATCC 39188). The format is functional. An outline of the steps:
as §1

The test system of a further experiment is Salmonella typhi. Nature of the experiment: In Vitro minimal inhibitory concentration against Salmonella typhi (O-901). The format is functional, Salmonella enterica subsp. enterica serovar Typhi. Particulars: Salmonella enterica. In short, it runs like this:
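Serial broth dilution MIC. Inoculum: overnight culture diluted 10^-4 in heart infusion broth. Seeded antibiotic-containing broth tubes incubated 20 h at 37 °C. MIC is the lowest concentration preventing visible growth. Concentrations tested up to 128 μg/mL. Values are the average of triplicate determinations.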

The test system of a further experiment is Klebsiella pneumoniae. Briefly: In Vitro minimal inhibitory concentration against Klebsiella pneumoniae (NCTC 418). The format is functional. In short, it runs like this: as §1

With `CC1=C(C(=O)O)N2C(=O)[C@@H](NC(=O)Cc3ccccc3)[C@H]2SC1`, the MIC against Pseudomonas aeruginosa is 100 µg/mL (≈ 301 µM); with Staphylococcus aureus, 0.64 µg/mL (≈ 1.93 µM); in the experiment on Escherichia coli, 13.1 µg/mL (≈ 39.5 µM); against Salmonella typhi it was 24.5 µg/mL (≈ 73.7 µM); in the experiment on Klebsiella pneumoniae, 2.98 µg/mL (≈ 8.97 µM).
`CS(=O)(=O)C1(C(=O)O)C(=O)NC[C@@H]2[C@H](NC(=O)Cc3ccccc3)C(=O)N21` (stereo not given in full): the MIC worked out at 120 µg/mL (≈ 303 µM) in the experiment on Pseudomonas aeruginosa; 48.5 µg/mL (≈ 123 µM) against Staphylococcus aureus; 97.2 µg/mL (≈ 246 µM) in the experiment on Escherichia coli; 65.3 µg/mL (≈ 165 µM) with Salmonella typhi; 51 µg/mL (≈ 129 µM) with Klebsiella pneumoniae.
As for `O=C(Cc1ccccc1)N[C@@H]1C(=O)N2C(C(=O)O)=C(OS(=O)(=O)C(F)(F)F)NC[C@H]12` (racemic), the MIC in the experiment on Pseudomonas aeruginosa is 1.15 µg/mL (≈ 2.56 µM); against Staphylococcus aureus it was 0.01 µg/mL (≈ 0.0223 µM); in the experiment on Escherichia coli, 0.09 µg/mL (≈ 0.2 µM); against Salmonella typhi it was 0.68 µg/mL (≈ 1.51 µM); against Klebsiella pneumoniae, 0.24 µg/mL (≈ 0.534 µM).
On to `O=C(Cc1ccccc1)N[C@@H]1C(=O)N2C(C(=O)O)=C(O)NC[C@H]12` (racemic), for which the MIC in the experiment with Pseudomonas aeruginosa is over 128 µg/mL; in the experiment on Staphylococcus aureus, 29.5 µg/mL (≈ 93 µM); with Escherichia coli, 94.7 µg/mL (≈ 298 µM); in the experiment with Salmonella typhi, over 128 µg/mL; in the experiment with Klebsiella pneumoniae, over 128 µg/mL.
`CS(=O)(=O)C1=C(O)NC[C@@H]2[C@H](NC(=O)Cc3ccccc3)C(=O)N12` (racemic): the MIC against Pseudomonas aeruginosa, in the experiment on Staphylococcus aureus, in the experiment on Escherichia coli, against Salmonella typhi and with Klebsiella pneumoniae was over 128 µg/mL throughout.
Consider `CS(=O)(=O)OC1=C(C(=O)OCc2ccccc2)N2C(=O)[C@@H](NC(=O)Cc3ccccc3)[C@H]2CN1` (racemic), for which the minimal inhibitory concentration (MIC) in the experiment with Pseudomonas aeruginosa, against Staphylococcus aureus, in the experiment with Escherichia coli, in the experiment with Salmonella typhi and in the experiment on Klebsiella pneumoniae was over 128 µg/mL each time.
As to `O=C(Cc1ccccc1)N[C@@H]1C(=O)N2C(C(=O)OCc3ccccc3)=C(OS(=O)(=O)C(F)(F)F)NC[C@H]12` (racemic), the MIC with Pseudomonas aeruginosa, in the experiment on Staphylococcus aureus, with Escherichia coli, against Salmonella typhi and against Klebsiella pneumoniae was over 128 µg/mL each time.
Turning to `CS(=O)(=O)OC1=C(C(=O)O)N2C(=O)[C@@H](NC(=O)Cc3ccccc3)[C@H]2CN1` (racemic), the MIC with Pseudomonas aeruginosa was 4.38 µg/mL (≈ 11.1 µM); in the experiment with Staphylococcus aureus, 0.07 µg/mL (≈ 0.177 µM); with Escherichia coli, 0.95 µg/mL (≈ 2.4 µM); in the experiment on Salmonella typhi it was 1.2 µg/mL (≈ 3.03 µM); in the experiment with Klebsiella pneumoniae, 0.68 µg/mL (≈ 1.72 µM).
In the same order, the values of `CO/N=C(\C(=O)N[C@@H]1C(=O)N2C(C(=O)O)=C(COC(C)=O)CS[C@H]12)c1csc(N)n1` [CEFOTAXIME] are 62.4 µg/mL (≈ 137 µM), 0.08 µg/mL (≈ 0.176 µM), 0.25 µg/mL (≈ 0.549 µM), 20.3 µg/mL (≈ 44.6 µM) and 10.2 µg/mL (≈ 22.5 µM).
Regarding `CC1(C)S[C@@H]2[C@H](NC(=O)Cc3ccccc3)C(=O)N2[C@H]1C(=O)O` [PENICILLIN G], the MIC in the experiment with Pseudomonas aeruginosa is over 128 µg/mL; in the experiment with Staphylococcus aureus, 0.4 µg/mL (≈ 1.2 µM); against Escherichia coli, 2.3 µg/mL (≈ 6.88 µM); against Salmonella typhi it was over 128 µg/mL; against Klebsiella pneumoniae, over 128 µg/mL.

The record behind these values is ChEMBL document CHEMBL1131185, “Syntheses of new isodethiaazacephems as potent antibacterial agents” (1998).
